HSP90 inh – inhibitors of HSP90 luciferase refolding in rabbit reticulocyte lysate | luciferase refolding luminescence, 3 h | inhibition, % at 5.6 µM | actives 0.91% (n = 290,000) | AID 1789;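 active = inhibition above the screen-wide mean plus 3 SD, computed separately per campaign, cut at about 16% in these data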;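 note: 0% = DMSO wells and 100% = 60 µM geldanamycin wells; inhibitors lower the luminescence because luciferase stays unfolded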
SENP6 inh – SENP6 protease inhibition; Recombinant SENP6 catalytic domain, aminoluciferin luminescence; actives 1.8% (n = 330,000); inhibition, % at 10 µM;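 active = inhibition above about 50% at the single tested dose, limit read from the data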;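 note: plate controls were DMSO wells with enzyme for no effect and DMSO wells lacking enzyme for full effect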
Target sequence (Q9GZR1 628-1112 limits assumed): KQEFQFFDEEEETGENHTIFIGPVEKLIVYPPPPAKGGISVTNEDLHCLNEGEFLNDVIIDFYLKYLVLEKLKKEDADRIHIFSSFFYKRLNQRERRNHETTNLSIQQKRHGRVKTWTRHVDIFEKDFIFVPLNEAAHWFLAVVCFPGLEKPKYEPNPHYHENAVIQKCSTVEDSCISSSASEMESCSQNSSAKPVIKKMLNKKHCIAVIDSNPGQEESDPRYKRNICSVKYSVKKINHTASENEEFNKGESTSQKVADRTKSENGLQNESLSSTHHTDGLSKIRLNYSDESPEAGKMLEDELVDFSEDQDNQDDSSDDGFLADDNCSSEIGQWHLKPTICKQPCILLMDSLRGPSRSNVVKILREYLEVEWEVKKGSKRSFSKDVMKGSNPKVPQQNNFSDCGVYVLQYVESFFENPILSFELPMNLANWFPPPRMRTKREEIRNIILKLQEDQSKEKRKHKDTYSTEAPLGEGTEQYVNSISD
SENP1 inh – inhibitors of human SENP1 SUMO protease catalytic domain | Q9P0U3 | recombinant SENP1 catalytic domain, CyPet-SUMO1-YPet FRET cleavage | inhibition, % at 10 µM | actives 0.21% (n = 360,000);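 active = inhibition at least 30% at 10 µM, raw YFP signal under a set limit, fluorescence ratio 0.5 to 1.5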;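 note: 0% = enzyme with DMSO and 100% = no enzyme wells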
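Test system: human SENP1 catalytic domain; medium: Tris pH 8 buffer plus EDTA, NaCl, BME, BSA, NP40, catalase; incubation: 50 min reaction at room temperature; technique: FRET, CFP and YFP emission; controls: no-enzyme low control and enzyme-plus-DMSO high control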
SENP8 block-1 – inhibitors of human SENP8 protease; actives 1.2% (n = 330,000); inhibition, % at 10 µM; purified SENP8, Z-RLRGG-aminoluciferin cleavage, luminescence; in the data active = inhibition above about 50%
SENP7 inh – SENP7 protease inhibition. Q9BQF6. recombinant SENP7, Z-RLRGG-aminoluciferin luminescence, 40 min. inhibition, % at 5 µM. actives 1.5% (n = 330,000);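 active = inhibition above about 50% at the single test dose, limit read from the data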;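 note: plate controls were DMSO with enzyme for no effect and no enzyme buffer wells for full effect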
SENP8 block-2 – inhibitors of human SENP8 protease | recombinant SENP8, Nedd8 substrate fluorescence | actives 0.64% (n = 360,000) | Q96LD8 | AID 602440 | inhibition, % at 20 µM; in the data active = inhibition mostly above about 40%, no sharp cut-off; inactive = mostly below about 27%
SENP8 confirm – confirmation of human SENP8 protease inhibitors | Recombinant SENP8, Z-RLRGG-aminoluciferin luminescence, 60 min | actives 40% (n = 6,200) | shares compounds with SENP7 inh | inhibition, % at 12.5 µM;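 active = mean inhibition across replicates above about 50%, limit read from the data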
SENP6 confirm – human SENP6 inhibition, confirmed. shares compounds with SENP7 inh. recombinant SENP6, Z-RLRGG-aminoluciferin luminescence. inhibition, % at 12.5 µM. actives 58% (n = 6,200)
SENP7 conf – human SENP7 inhibition, confirmed | shares compounds with SENP7 inh | recombinant SENP7, Z-RLRGG-aminoluciferin luminescence, 40 min | inhibition, % at 12.5 µM | actives 69% (n = 6,200)
Casp3 select – caspase-3 inhibition (SENP selectivity assay) | inhibition, % at 12.5 µM | purified caspase-3, Z-DEVD-aminoluciferin luminescence, 60 min | shares compounds with SENP7 inh | actives 60% (n = 6,200) | AID 488918;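 active = mean inhibition above about 50%, limit read from the data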;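 note: plate controls were enzyme with DMSO for no effect and wells without caspase-3 for full effect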
SENP luc ctr – counter-screen for SENP inhibitors: luminescence interference; inhibition, % at 12.5 µM; Pre-incubated SENP8/Z-RLRGG-aminoluciferin, luciferase luminescence interference; shares compounds with SENP7 inh; actives 39% (n = 6,200);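 active = mean inhibition above about 50% when retested at one dose, limit read from the data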;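 note: plate controls were DMSO wells with completed reaction for no effect and substrate without enzyme for full effect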
Active calls of the source: *. Sampled rows, rich in hits. Any-hit rate of the full collection: about 2.9%.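 Rule for the calls, unless noted: active = mean inhibition above about 50% in the one-dose retest (limit read from the data); inactive = the rest.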

C=CCN1C(=O)c2ccc(C(=O)N3CCN(c4ccccc4OC)CC3)cc2C1=O was read as SENP6 inh -1, SENP1 inh 1, SENP8 block-1 8, SENP7 inh -6 and SENP8 block-2 3.
Screening O=C1C(Cl)=C(Nc2ccccc2)C(=O)c2ccccc21 returned HSP90 inh 1, SENP1 inh 4 and SENP8 block-2 -40.
Screening Cc1cc(NC(=O)Nc2cccc(Cl)c2)no1 returned SENP1 inh 0 and SENP8 block-2 10.
`c1coc(-c2nc(-c3ccncc3)no2)c1` gave HSP90 inh 3, SENP6 inh 72*, SENP1 inh 0, SENP8 block-1 33, SENP7 inh 62*, SENP8 block-2 -1, SENP8 confirm 17, SENP6 confirm 53*, SENP7 conf 85*, Casp3 select 82* and SENP luc ctr 21.
O=C(O)c1cc([N+](=O)[O-])ccc1NCCCc1ccccc1 was read as SENP6 inh 74*, SENP1 inh -6, SENP8 block-1 68*, SENP7 inh -1, SENP8 block-2 7, SENP8 confirm 75*, SENP6 confirm 69*, SENP7 conf 73*, Casp3 select 52* and SENP luc ctr 71*.
For COc1ccc(CN2CCc3c([nH]c4ccccc34)C2)c(OC)c1C the results were HSP90 inh 7, SENP6 inh -8, SENP1 inh -8, SENP8 block-1 14, SENP7 inh -4 and SENP8 block-2 -31.
For Clc1ccccc1-c1nc(-c2cccnc2)no1 the results were HSP90 inh 0, SENP6 inh 84*, SENP1 inh 0, SENP8 block-1 64*, SENP7 inh 81*, SENP8 block-2 30, SENP8 confirm 9, SENP6 confirm 72*, SENP7 conf 93*, Casp3 select 77* and SENP luc ctr 64*.
For Cc1cccc(Nc2nnc(SCc3cn4ccsc4n3)s2)c1 the results were HSP90 inh 4, SENP6 inh 56*, SENP1 inh 3, SENP8 block-1 42, SENP7 inh 61*, SENP8 block-2 17, SENP8 confirm 41, SENP6 confirm 40, SENP7 conf 72*, Casp3 select 45 and SENP luc ctr 55*.
`O=C(Nc1ccccc1C(=O)NCc1ccco1)Nc1cccc2ccccc12` gave HSP90 inh 2, SENP6 inh -22, SENP1 inh -3, SENP8 block-1 -6, SENP7 inh -1 and SENP8 block-2 -239.
Cc1nc(/C(N)=N/OC(=O)c2ccccc2Cl)c(C(F)(F)F)o1 was read as HSP90 inh 2, SENP6 inh 83*, SENP1 inh 2, SENP8 block-1 80*, SENP7 inh 88*, SENP8 block-2 -2, SENP8 confirm 88*, SENP6 confirm 88*, SENP7 conf 98*, Casp3 select 95* and SENP luc ctr 88*.
`c1ccc(CCNc2nc(-c3ccncc3)cs2)cc1` gave HSP90 inh -3, SENP6 inh -22, SENP1 inh 2, SENP8 block-1 -5, SENP7 inh 9 and SENP8 block-2 -144.
`O=C(O)c1cccc(N2C(=O)c3ccc(Oc4ccc(Cl)cc4)cc3C2=O)c1` gave HSP90 inh -3, SENP6 inh -6, SENP1 inh 3, SENP8 block-1 12, SENP7 inh -2 and SENP8 block-2 6.
For CCCNC(=O)c1ccc(N2CCC3(CC2)CC(c2cccc(Br)c2)=NO3)c([N+](=O)[O-])c1 the results were HSP90 inh 1, SENP6 inh -6, SENP1 inh 2, SENP8 block-1 3, SENP7 inh -5 and SENP8 block-2 17.
CCSc1nc2ccccc2[nH]1 was read as HSP90 inh -8, SENP6 inh -3, SENP1 inh 0, SENP8 block-1 9, SENP7 inh 7 and SENP8 block-2 12.
For CN(C)S(=O)(=O)c1ccc(Cl)c(NC(=O)COC(=O)/C=C/c2ccc3ccccc3n2)c1 the results were SENP6 inh 4, SENP1 inh 1, SENP8 block-1 1, SENP7 inh 1 and SENP8 block-2 8.
Screening CC(C)(C)C(=O)N1CCN(c2ccc(NC(=O)c3ccco3)cc2)CC1 returned HSP90 inh -5, SENP6 inh -22, SENP1 inh 2, SENP8 block-1 -2, SENP7 inh 0 and SENP8 block-2 2.
For CN(C)C(CNc1ccc(S(C)(=O)=O)cc1[N+](=O)[O-])c1ccccc1 (centres undefined) the results were HSP90 inh 1, SENP6 inh 65*, SENP1 inh 3, SENP8 block-1 44, SENP7 inh 6, SENP8 block-2 34, SENP8 confirm 4, SENP6 confirm 2, SENP7 conf 6, Casp3 select 2 and SENP luc ctr 3.
Screening COc1ccc(OCCN2CCC(C(=O)NC(C)c3cccc4ccccc34)CC2)cc1 (centres undefined) returned SENP1 inh 0 and SENP8 block-2 -2.
For O=C(CSc1nnc(-c2cccnc2)n1Cc1ccco1)NCc1ccc2c(c1)OCO2 the results were HSP90 inh -6, SENP6 inh -7, SENP1 inh -11, SENP8 block-1 4, SENP7 inh 59*, SENP8 block-2 15, SENP8 confirm -9, SENP6 confirm -6, SENP7 conf -11, Casp3 select -1 and SENP luc ctr 2.
Screening Cc1ccc2c(Cl)c(C(=O)Nc3cc(C)on3)sc2c1 returned HSP90 inh 0, SENP6 inh -3, SENP1 inh 3, SENP8 block-1 -13, SENP7 inh 27 and SENP8 block-2 14.
Screening N/C(=N\OC(=O)/C=C/c1ccccc1Cl)c1cccnc1 returned HSP90 inh -5, SENP6 inh 49, SENP1 inh 6, SENP8 block-1 27, SENP7 inh 52*, SENP8 block-2 24, SENP8 confirm 9, SENP6 confirm 5, SENP7 conf 20, Casp3 select 10 and SENP luc ctr 36.

Bioassay records from PubChem BioAssay.
